Test results as given in ChEMBL document CHEMBL1151946, “Doxazosin-related alpha1-adrenoceptor antagonists with prostate antitumor activity” (J Med Chem, 2009).

Legend:
[1] = system: DU-145; assay: Cytotoxicity against human DU145 cells after 72 hrs by CellTitter-Glo luminescent cell viability assay; format: functional, cell-based; conditions: DU-145, 72 h
[2] = biological target: T1, Alpha-1B adrenergic receptor (Homo sapiens, UniProt P35368); assay: Displacement of [3H]prazosin from human Alpha-1B adrenoceptor expressed in CHO cells; format: cell-based
T1 sequence (P35368 whole entry): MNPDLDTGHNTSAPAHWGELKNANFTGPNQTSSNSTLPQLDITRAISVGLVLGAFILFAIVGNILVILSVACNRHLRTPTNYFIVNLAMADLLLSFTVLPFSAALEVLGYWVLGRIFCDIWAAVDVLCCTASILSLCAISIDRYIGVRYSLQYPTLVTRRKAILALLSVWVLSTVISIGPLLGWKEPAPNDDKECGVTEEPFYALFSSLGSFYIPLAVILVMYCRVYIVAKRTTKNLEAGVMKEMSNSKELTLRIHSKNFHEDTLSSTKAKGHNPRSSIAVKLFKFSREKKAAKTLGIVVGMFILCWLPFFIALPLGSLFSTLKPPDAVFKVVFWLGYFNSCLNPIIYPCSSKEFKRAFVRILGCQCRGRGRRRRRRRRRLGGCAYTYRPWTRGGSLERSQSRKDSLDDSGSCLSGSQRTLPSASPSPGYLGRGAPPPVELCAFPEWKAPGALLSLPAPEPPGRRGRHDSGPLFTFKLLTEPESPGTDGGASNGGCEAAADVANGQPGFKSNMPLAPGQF
Method in brief: (§1)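 Radioligand competition binding used [3H]prazosin on membranes of CHO cells expressing human α1a, α1b or α1d adrenoceptor. IC50 values were converted to pKi by the Cheng-Prusoff equation. Data come from two to three experiments run in triplicate, agreeing within ±20%.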

[3] = system: NHDF; assay: Cytotoxicity against human NHDF cells after 72 hrs by CellTitter-Glo luminescent cell viability assay; format: functional, cell-based
[4] = system: PC-3; assay: Induction of apoptosis in human PC3 cells assessed as caspase 3/7 activation after 24 hrs by Caspase-Glo 3/7 assay; format: functional, cell-based; conditions: PC-3, 24 h
[5] = biological target: T2, Alpha-1A adrenergic receptor (Rattus norvegicus) (UniProt P43140); assay: (§2) Antagonist activity at rat alpha1A adrenoceptor assessed as inhibition if norepinephrine-induced contraction of vas deference; format: functional
T2 sequence (whole entry): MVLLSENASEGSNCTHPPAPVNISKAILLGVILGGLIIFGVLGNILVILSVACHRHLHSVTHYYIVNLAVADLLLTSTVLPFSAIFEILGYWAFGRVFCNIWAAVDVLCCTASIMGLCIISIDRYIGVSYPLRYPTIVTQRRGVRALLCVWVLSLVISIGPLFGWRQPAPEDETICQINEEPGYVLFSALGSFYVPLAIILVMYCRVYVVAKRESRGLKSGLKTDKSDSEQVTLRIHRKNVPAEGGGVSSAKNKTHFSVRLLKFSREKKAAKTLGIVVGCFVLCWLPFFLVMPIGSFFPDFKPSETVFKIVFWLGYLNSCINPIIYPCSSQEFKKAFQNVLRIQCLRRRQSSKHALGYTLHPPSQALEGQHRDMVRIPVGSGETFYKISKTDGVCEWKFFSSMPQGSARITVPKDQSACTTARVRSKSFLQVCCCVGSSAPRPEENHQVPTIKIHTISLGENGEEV
Method in brief: (§3)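 Isolated rat tissue contraction assay. The α1A response used vas deferens with (-)-noradrenaline as agonist, α1D used thoracic aorta with (-)-noradrenaline, and α1B used spleen with (-)-phenylephrine. pA2 values are means ± SEM over three antagonist concentrations, each tested at least four times. Where the Schild slope differed from unity, pKB was calculated by van Rossum at the lowest antagonist concentration giving log(CR−1) ≥0.5.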

[6] = system: DU-145; assay: Induction of apoptosis in human DU145 cells assessed as caspase 3/7 activation after 24 hrs Caspase-Glo 3/7 assay; format: functional, cell-based; conditions: du-145
[7] = system: PC-3; assay: Cytotoxicity against human PC3 cells after 72 hrs by CellTitter-Glo luminescent cell viability assay; format: functional, cell-based; conditions: PC-3, 72 h
[8] = system: LNCaP; assay: Cytotoxicity against human LNCAP cells after 72 hrs by CellTitter-Glo luminescent cell viability assay; format: functional, cell-based
[9] = biological target: T3, Alpha-1D adrenergic receptor (Rattus norvegicus) (UniProt P23944); assay: Antagonist activity at rat Alpha-1D adrenoceptor assessed as inhibition if norepenephrine-induced contraction of thoracic aorta; format: functional, tissue-based; method in brief: as §3
T3 sequence (whole entry): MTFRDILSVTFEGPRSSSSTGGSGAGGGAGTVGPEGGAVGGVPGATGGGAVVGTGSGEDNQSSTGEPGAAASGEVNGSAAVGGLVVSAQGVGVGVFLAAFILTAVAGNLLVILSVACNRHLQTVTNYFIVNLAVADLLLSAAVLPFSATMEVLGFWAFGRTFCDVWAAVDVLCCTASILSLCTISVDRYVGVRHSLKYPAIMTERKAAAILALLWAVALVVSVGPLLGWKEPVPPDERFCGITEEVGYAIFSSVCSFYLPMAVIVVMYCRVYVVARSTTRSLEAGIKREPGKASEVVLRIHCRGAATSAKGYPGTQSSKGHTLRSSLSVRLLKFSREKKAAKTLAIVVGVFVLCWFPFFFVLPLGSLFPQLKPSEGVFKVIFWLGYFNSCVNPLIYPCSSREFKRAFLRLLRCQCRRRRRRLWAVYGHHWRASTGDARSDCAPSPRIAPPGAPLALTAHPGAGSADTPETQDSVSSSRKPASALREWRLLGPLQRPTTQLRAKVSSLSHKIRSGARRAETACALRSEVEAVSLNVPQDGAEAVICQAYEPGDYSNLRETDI

[10] = system: NHDF; assay: Induction of apoptosis in human NHDF cells assessed as caspase 3/7 activation after 24 hrs Caspase-Glo 3/7 assay; format: functional, cell-based
[11] = system: LNCaP; assay: Induction of apoptosis in human LNCAP cells assessed as caspase 3/7 activation after 24 hrs Caspase-Glo 3/7 assay; format: functional, cell-based; conditions: lncap
[12] = biological target: T4, Alpha-1D adrenergic receptor (Homo sapiens, UniProt P25100); assay: Displacement of [3H]prazosin from human Alpha-1D adrenoceptor expressed in CHO cells; format: cell-based; method in brief: as §1
T4 sequence (P25100 whole entry): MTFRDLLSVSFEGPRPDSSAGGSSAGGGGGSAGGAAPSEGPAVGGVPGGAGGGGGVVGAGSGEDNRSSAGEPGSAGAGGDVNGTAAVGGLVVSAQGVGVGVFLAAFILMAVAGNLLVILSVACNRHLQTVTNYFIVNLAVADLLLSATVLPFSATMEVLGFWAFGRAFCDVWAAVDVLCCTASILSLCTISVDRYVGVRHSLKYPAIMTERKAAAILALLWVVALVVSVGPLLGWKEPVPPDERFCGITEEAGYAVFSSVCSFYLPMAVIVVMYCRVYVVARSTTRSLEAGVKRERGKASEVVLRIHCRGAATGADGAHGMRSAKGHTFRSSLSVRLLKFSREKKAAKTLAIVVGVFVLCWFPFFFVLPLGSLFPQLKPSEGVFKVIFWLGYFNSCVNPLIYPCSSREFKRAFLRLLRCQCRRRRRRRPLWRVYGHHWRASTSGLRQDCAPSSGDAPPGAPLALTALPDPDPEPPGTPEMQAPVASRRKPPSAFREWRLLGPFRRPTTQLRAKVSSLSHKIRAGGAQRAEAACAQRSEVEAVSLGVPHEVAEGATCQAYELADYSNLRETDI

[13] = biological target: T5, Alpha-1A adrenergic receptor (Homo sapiens, UniProt P35348); assay: Displacement of [3H]prazosin from human alpha1A adrenoceptor expressed in CHO cells; format: cell-based; method in brief: as §1
T5 sequence (P35348 whole entry): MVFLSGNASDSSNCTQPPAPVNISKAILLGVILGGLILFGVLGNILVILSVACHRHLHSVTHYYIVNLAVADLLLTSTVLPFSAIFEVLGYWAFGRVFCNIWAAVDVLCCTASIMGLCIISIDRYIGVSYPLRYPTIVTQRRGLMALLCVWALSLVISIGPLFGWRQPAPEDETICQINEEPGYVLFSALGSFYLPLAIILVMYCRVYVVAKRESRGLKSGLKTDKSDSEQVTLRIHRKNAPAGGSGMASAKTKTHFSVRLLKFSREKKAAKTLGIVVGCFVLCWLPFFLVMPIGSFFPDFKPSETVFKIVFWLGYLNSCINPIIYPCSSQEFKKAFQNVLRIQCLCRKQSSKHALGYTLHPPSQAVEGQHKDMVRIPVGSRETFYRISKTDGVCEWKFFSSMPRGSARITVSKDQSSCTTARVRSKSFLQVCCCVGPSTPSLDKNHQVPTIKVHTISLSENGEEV

[14] = biological target: T6, Alpha-1B adrenergic receptor (Rattus norvegicus) (UniProt P15823); assay: Antagonist activity at rat Alpha-1B adrenoceptor assessed as inhibition if phenylephrine-induced contraction of spleen; format: functional, tissue-based; method in brief: as §3
T6 sequence (whole entry): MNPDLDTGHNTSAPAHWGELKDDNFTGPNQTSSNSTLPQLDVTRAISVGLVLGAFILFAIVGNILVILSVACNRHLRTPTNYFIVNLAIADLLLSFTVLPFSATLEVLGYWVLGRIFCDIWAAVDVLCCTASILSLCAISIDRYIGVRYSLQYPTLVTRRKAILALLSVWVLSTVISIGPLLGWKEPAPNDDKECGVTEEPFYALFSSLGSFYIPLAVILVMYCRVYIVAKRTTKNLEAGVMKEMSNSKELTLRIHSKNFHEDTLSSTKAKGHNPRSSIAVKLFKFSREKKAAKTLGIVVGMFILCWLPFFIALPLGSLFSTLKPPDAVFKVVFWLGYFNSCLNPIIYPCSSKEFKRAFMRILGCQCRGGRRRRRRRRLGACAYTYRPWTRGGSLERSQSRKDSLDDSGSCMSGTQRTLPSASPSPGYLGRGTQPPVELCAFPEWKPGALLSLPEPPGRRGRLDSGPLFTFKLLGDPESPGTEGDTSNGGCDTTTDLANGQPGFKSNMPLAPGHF

[15] = biological target: T7, Alpha-1A adrenergic receptor (Rattus norvegicus, UniProt P43140); assay: as §2; format: functional; conditions: read-out: pA2 (converted); method in brief: as §3
T7 sequence (P43140 whole entry): T2 sequence (whole entry)

Structure (SMILES) | IC50 [1] | Ki [2] | IC50 [3] | EC50 [4] | pKb [5] | EC50 [6] | IC50 [7] | IC50 [8] | pKb [9] | EC50 [10] | EC50 [11] | Ki [12] | Ki [13] | pKb [14] | Kb [15]
COc1cc2nc(N3CCN(C(=O)C4COc5ccccc5O4)[C@H]4CCCC[C@@H]43)nc(N)c2cc1OC (relative stereo) | > 10000 nM | 22.4 nM | > 10000 nM | 10000 nM | 5.88 | 10000 nM | > 10000 nM | 9750 nM | 6.88 | 10000 nM | 10000 nM | 26.3 nM | 81.3 nM | 7.14 | –
COc1cc2nc(N3CCN(C(=O)c4ccco4)[C@H]4CCCC[C@H]43)nc(N)c2cc1OC [CYCLAZOSIN] | – | 0.324 nM | – | – | – | – | – | – | – | – | – | 0.17 nM | 5.5 nM | – | 1.23 nM
COc1cc2nc(N3CCN(C(=O)C4COc5ccccc5O4)[C@@H]4CCCC[C@@H]43)nc(N)c2cc1OC (single isomer, unassigned) | – | 1.41 nM | – | – | – | – | 1020 nM | – | – | – | – | 0.49 nM | 3.39 nM | – | –
